The target in experiment [1] is T1, Escherichia coli GUS (EcGUS) (Escherichia coli, UniProt P05804). The experiment is described as follows: Inhibition kinetics. The format is biochemical. The note with it: pNPG as substrate; for type of inhibition of EcGUS: Lineweaver-Burk plot. In a few lines:
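Recombinant EcGUS was expressed in E. coli BL21(DE3) carrying pET28a-EcGUS. The enzyme hydrolysed pNPG, and activity was read as para-nitrophenyl released. Test compound stocks were 10 mM in DMSO. pNPG and inhibitor concentrations were varied. Inhibition type came from where the regression lines intercept on Lineweaver-Burk plots, and Ki was then calculated. Runs were in triplicate, repeated twice, reported as mean ± SD.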

Experiment [2] deals with T1, Escherichia coli GUS (EcGUS). The experiment is described as follows: EcGUS inhibition assay. In kind it is biochemical. As to conditions: for percentage inhibition rate of EcGUS: compounds at 100 μM, pNPG as substrate; for inhibition at 100 µM: read-out: percentage inhibition rate of EcGUS.
[3] abbreviates: read-out: IC50 against EcGUS, pNPG 250 µM, PBS pH 7.4, 37 °C, 30 min.

Where two headings read alike, the source gives them in different places.

Results on nine compounds are retold here after paper PMC7717682 (Journal of Enzyme Inhibition and Medicinal Chemistry, 2020).

T1 sequence (P05804 whole entry): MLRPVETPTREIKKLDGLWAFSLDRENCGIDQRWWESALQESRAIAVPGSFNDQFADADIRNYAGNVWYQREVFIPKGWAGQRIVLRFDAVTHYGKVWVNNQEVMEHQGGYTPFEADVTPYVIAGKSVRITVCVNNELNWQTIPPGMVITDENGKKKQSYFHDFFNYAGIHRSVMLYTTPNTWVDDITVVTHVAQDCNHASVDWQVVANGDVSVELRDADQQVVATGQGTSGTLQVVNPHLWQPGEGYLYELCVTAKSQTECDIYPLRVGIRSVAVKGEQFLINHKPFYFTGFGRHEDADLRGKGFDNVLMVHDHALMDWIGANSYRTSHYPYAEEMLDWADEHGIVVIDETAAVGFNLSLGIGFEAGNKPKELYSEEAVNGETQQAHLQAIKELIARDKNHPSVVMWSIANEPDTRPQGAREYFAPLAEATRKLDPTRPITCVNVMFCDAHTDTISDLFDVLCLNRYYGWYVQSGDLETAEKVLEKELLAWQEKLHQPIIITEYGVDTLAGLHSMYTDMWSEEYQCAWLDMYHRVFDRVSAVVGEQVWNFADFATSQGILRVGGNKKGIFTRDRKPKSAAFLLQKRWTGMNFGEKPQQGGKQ

One may read the Ki as a dissociation constant, usually derived from enzyme kinetics or from competition with a known ligand. What is called IC50 is the concentration at which inhibition is half-maximal. Take `CCOC(=O)/C=C/c1ccc(O)c(O)c1` [CAEE, caffeic acid ethyl ester]: the “type of inhibition of EcGUS” value in experiment [1] is recorded as “competitive”. The inhibition constant (Ki) in experiment [1] (read-out: Ki (inhibition constant) against EcGUS) was 2.7 µM. Moreover, the “percentage inhibition rate of EcGUS” value in experiment [2] is on record as 97.1 ± 0.2%. Besides, in experiment [2] (setting [3]), the 50% inhibitory concentration (IC50) came out at 7 µM.
As to `O=C(O)[C@@H](O)[C@H]1OC(=O)[C@H](O)[C@H]1O` [DSL, D-glucaric acid-1,4-lactone, reference compound], in experiment [2], the “percentage inhibition rate of EcGUS” value is recorded as 48.7 ± 1.2%. Further, the IC50 in experiment [2] (setting [3]) was found to be 67.1 µM.
What is called inhibition is the share of the control response that was lost under treatment. In the case of `C[C@@H]1O[C@@H](O[C@@H]2[C@@H](O)[C@H](OCCc3ccc(O)c(O)c3)O[C@H](CO)[C@H]2OC(=O)/C=C/c2ccc(O)c(O)c2)[C@H](O)[C@H](O)[C@H]1O` [acteoside], the “type of inhibition of EcGUS” value in experiment [1] is listed as “mixed-type”. Also, in experiment [2], the IC50 was 3.2 µM and the inhibition at 100 µM was found to be 88 ± 2.2%.
As for `COc1ccc(CCO[C@@H]2O[C@H](CO[C@@H]3OC[C@H](O)[C@H](O)[C@H]3O)[C@@H](OC(=O)/C=C/c3ccc(O)c(OC)c3)[C@H](O[C@@H]3O[C@@H](C)[C@H](O)[C@@H](O)[C@H]3O)[C@H]2O)cc1O` [angoroside C], the IC50 in experiment [2] (setting [3]) is above 100 µM.
Regarding `C[C@@H]1O[C@@H](OC[C@H]2O[C@@H](OCCc3ccc(O)c(O)c3)[C@H](OC(=O)/C=C/c3ccc(O)c(O)c3)[C@@H](O)[C@@H]2O)[C@H](O)[C@H](O)[C@H]1O` [forsythoside H], the IC50 in experiment [2] (setting [3]) amounted to 22.2 µM.
For the compound `C[C@@H]1O[C@@H](O[C@@H]2[C@@H](O)[C@H](OCCc3ccc(O)c(O)c3)O[C@H](COC(=O)/C=C/c3ccc(O)c(O)c3)[C@H]2O)[C@H](O)[C@H](O)[C@H]1O` [isoacteoside], the “type of inhibition of EcGUS” value in experiment [1] is “mixed-type”. Further, in experiment [2], the midpoint of inhibition, the IC50, lay at 8.8 µM and the inhibition at 100 µM amounted to 77%.
Turning to `C[C@@H]1O[C@@H](OC[C@H]2O[C@@H](OCCc3ccc(O)c(O)c3)[C@H](O)[C@@H](OC(=O)/C=C/c3ccc(O)c(O)c3)[C@@H]2O)[C@H](O)[C@H](O)[C@H]1O` [isoforsythiaside], the “type of inhibition of EcGUS” value in experiment [1] is on record as “mixed-type”. For the same compound, in experiment [2] (setting [3]), the IC50 is 7.6 µM.
In the same order, the values of `COc1ccc(CCO[C@@H]2O[C@H](CO)[C@@H](OC(=O)/C=C/c3ccc(O)c(OC)c3)[C@H](O[C@@H]3O[C@@H](C)[C@H](O)[C@@H](O)[C@H]3O)[C@H]2O)cc1O` [martynoside] are “mixed-type” and 14.3 µM.
Turning to acetylacteoside, the “type of inhibition of EcGUS” value in experiment [1] was “mixed-type”.
